Most compounds without a hit are left out; they make up all but 2.9% or so of the library.
CHO-K1 Ca antag = M1 antagonist counterscreen hit in parental CHO-K1 cells | inhibition, % at 3 µM | hit rate 0.6% among 360,000 | AID 602250 | ATP-induced calcium, Fluo-8 fluorescence;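 active means inhibition above a per-plate cutoff, the plate's mean sample inhibition plus 3 SD, cut at about 24% in these data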;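 further: 0% = DMSO plus EC80 ATP and 100% = DMSO alone without ATP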
CHO parental Ca = counter-screen: ATP calcium response change in parental CHO cells; parental CHO-K1, ATP-induced calcium, Fluo-8 fluorescence; hit rate 0.63% among 330,000; inhibition, % at 5.6 µM;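 active means inhibition above that plate's mean sample inhibition plus 3 SD, cut at about 26% in these data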;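 further: 0% = ATP-challenged DMSO wells and 100% = DMSO wells without ATP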
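Test system: untransfected parental CHO cell line; also added: ATP stimulus; dosing: 5.6 µM, single dose; signal: calcium-sensitive Fluo-8 fluorescence; measure: percent inhibition of ATP-evoked calcium rise, normalized to controls; benchmarks: low control ATP plus DMSO, high control DMSO only; replication: one well per compound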
OX1R antag-1 = OX1R (human) antagonism; O43613; OX1R-expressing cells, FRET antagonist read-out; inhibition, % at 6.6 µM; hit rate 1.8% among 330,000; AID 485270; in the data active means inhibition mostly above about 38%, no sharp cut-off; inactive means mostly below about 40%;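 further: 0% = agonist challenge alone and 100% = reference antagonist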
Target sequence (O43613 whole entry, looked up): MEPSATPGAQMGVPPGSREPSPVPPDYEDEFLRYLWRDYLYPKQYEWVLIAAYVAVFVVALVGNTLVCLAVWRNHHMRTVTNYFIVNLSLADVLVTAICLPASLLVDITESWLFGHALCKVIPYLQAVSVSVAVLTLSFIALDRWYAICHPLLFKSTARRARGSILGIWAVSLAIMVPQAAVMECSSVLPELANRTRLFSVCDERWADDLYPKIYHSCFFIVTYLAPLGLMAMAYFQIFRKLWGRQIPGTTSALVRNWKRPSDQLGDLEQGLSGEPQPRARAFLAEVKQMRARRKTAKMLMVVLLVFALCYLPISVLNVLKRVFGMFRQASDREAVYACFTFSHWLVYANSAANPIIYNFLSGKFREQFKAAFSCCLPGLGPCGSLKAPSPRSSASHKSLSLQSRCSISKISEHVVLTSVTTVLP
M1 ag parental = counter-screen for M1 agonists: effect in parental CHO-K1 cells; Fluo-8 calcium fluorescence; scaled to maximal ATP response, vehicle zero; activation, % at 3 µM; hit rate 0.48% among 360,000; in the data active means activation above about 15%;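 further: untransfected CHO-K1 host cells lacking M1 receptor as counterscreen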
OX1R antag-2 = blocks the human orexin 1 receptor; O43613; CHO/OX1R cells, Fluo-8 calcium fluorescence, orexin A; inhibition, % at 5 µM; hit rate 0.43% among 330,000; AID 434989;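 active means inhibition above its plate's threshold, mean inhibition of all tested compounds on the plate plus 3 SD, cut at about 37% in these data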;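 further: 0% = orexin A challenge wells and 100% = SB-334867-A antagonist wells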
CHO-K1 Ca PAM = M1 PAM counterscreen hit in parental CHO-K1 cells | ATP EC20, Fluo-8 calcium fluorescence; 0% at ATP EC20, 100% at ATP max | activation, % at 3 µM | hit rate 0.02% among 360,000 | AID 602247;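 active means activation above the run cutoff, the mean activation of all test compounds plus 3 SD, cut at about 40% in these data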;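 further: peak over basal fluorescence ratio in a 140 s read after ATP addition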
* hit, by the source's call; · = not tested or not shown.

SMILES	CHO-K1 Ca antag	CHO parental Ca	OX1R antag-1	M1 ag parental	OX1R antag-2	CHO-K1 Ca PAM
CCOC(=O)c1cnc(-n2nc(C)cc2C)nc1Nc1ccc(OC)cc1	11	-21	13	0	-39	-5
CC[C@@]1(C(=O)OC)N[C@H](CN(C)C(=O)NC(C)C)[C@@H]2C(=O)N(C)C(=O)[C@@H]21	-9	-5	-1	0	-4	-1
O=C(NN1CCCCC1)c1ccc(COc2ccc(Cl)cc2)cc1	-7	-3	5	2	-14	16
Clc1ccc(-c2nnc(CSc3nnc(-c4cccs4)n3Cc3ccccc3)o2)cc1	20	23	47*	9	4	6
O=C1NCN(c2ccccc2)C12CCN(CCCC(c1ccc(F)cc1)c1ccc(F)cc1)CC2	-6	25	16	0	40*	-2
Cc1cc(Cl)cc(C)c1OCCNCc1ccccc1	-12	-11	11	4	-29	24
CCc1nnc(NC(=O)CSc2nnc(-c3ccccc3O)n2CC)s1	-10	-13	11	1	-26	18
Nc1nc2ccc(Cl)cc2cc1C(=O)NCCc1c[nH]c2ccccc12	16	·	·	12	·	-5
COc1ccc(CCNc2ncnc3cc(OC)c(OC)cc23)cc1OC	-9	·	·	16*	·	-5
O=C(c1ccccc1)c1ccc(O)cc1O	-3	7	8	16*	9	2
CCOc1ccc(C(=O)N[C@H](C(=O)Nc2ccc(S(=O)(=O)Nc3nccs3)cc2)C(C)C)cc1	-16	-17	6	2	-9	19
Cc1ccccc1NS(=O)(=O)c1cc(C(=O)N2CCCC2)ccc1C	-17	2	3	0	-15	22
Cc1ccc([C@@H]2CC=C(C(=O)O)[C@H](c3ccccc3)N2S(=O)(=O)c2ccc(C)cc2)cc1	-20	-13	51	0	-13	23
CCn1c2ccccc2c2cc(/C=N/NC(=O)c3ccccc3)ccc21	4	-22	92*	1	67*	-3
COc1cccc2sc3ccc(C#CC4(N)CCCCC4)cc3c(=O)c12	-4	-14	6	1	-7	-12
CC(=O)Nc1cc(OC(C)=O)c2nonc2c1OC(C)=O	-15	-2	85*	2	3	-1
O=C(/C=C/c1ccc([N+](=O)[O-])cc1)OCC(=O)N1CCOCC1	-5	0	70*	1	4	4
COc1ccc2oc(=O)c(C(=O)NCc3ccc(F)cc3)cc2c1	4	-5	17	16*	-21	12
CCO/C(C)=N/Oc1cncnc1	14	·	·	0	·	3
N#CC1=C(N)Nc2ncnn2C1c1ccc([N+](=O)[O-])cc1 (centres undefined)	-10	5	69*	1	-30	14
COc1cc(/C=C2\S/C(=N/S(=O)(=O)c3ccccc3)NC2=O)c([N+](=O)[O-])cc1OC	27*	-2	28	2	-4	-7
COc1ccc(CCN=c2c([N+](=O)[O-])nn(-c3cccc(C)c3)n2O)cc1OC	-15	-21	75*	6	-30	15
O=C(COc1ccc2ccccc2c1)Nc1ccncc1	24*	67*	62	14	53*	0
CCCN(CC(=O)Nc1ccccc1OC)C(=O)c1ccc(S(=O)(=O)Nc2ccccc2)cc1	-8	1	70*	1	16	-11
Cc1cc(OCC(=O)Nc2ccncc2)ccc1Cl	35*	30*	35	10	3	-19
SMILES	CHO-K1 Ca antag	CHO parental Ca	OX1R antag-1	M1 ag parental	OX1R antag-2	CHO-K1 Ca PAM
O=c1c(O)c(-c2cccs2)oc2ccccc12	19	49*	24	10	19	-7
Cc1cccc(C(=O)C2CCN(S(=O)(=O)c3cccc(C(=O)O)c3)CC2)c1	-11	·	·	0	·	-7
O=C(CSc1nnc(SCc2ccccc2)s1)N/N=C/C=C/c1ccccc1[N+](=O)[O-]	-1	-21	46	3	-10	20
CCC1(c2ccc(F)cc2)NC(=O)N(CC(=O)N(C)C2CCS(=O)(=O)C2)C1=O (centres undefined)	-1	-11	10	2	-10	20
COc1ccc(S(=O)(=O)N2CCOCC2)cc1NC(=O)COC(=O)c1ccc([N+](=O)[O-])s1	4	7	28	2	-3	21
CCOC(=O)CNC(=O)CSc1nnnn1-c1ccc(C)c(C)c1	-1	-10	6	0	-14	13
c1ccc(-c2ccc(CN3CCN(c4ncccn4)CC3)cc2)cc1	25*	-12	17	0	-32	-8
N#Cc1nc(-c2ccc(OCc3ccccc3)cc2)oc1NCc1cccnc1	-5	54*	61	1	45*	6
Cc1ccc(/C=C/C(=O)NCCCn2ccnc2)cc1	16	-16	24	18*	-10	8
Cc1ccc(C(=O)Nc2nc(-c3ccccn3)cs2)s1	-1	-12	6	3	7	-17
CC(=O)Nc1cccc(-c2nc3ccccc3[nH]2)c1	11	13	14	0	-15	-21
COc1ccc(NC(=O)Cn2nnc(-c3ccccc3NS(=O)(=O)c3ccc(OC)cc3)n2)cc1	-6	39*	32	1	30	26
COc1ccc(CCC(=O)OCC(=O)Nc2sccc2C(N)=O)cc1	34*	33*	11	16*	55*	-21
CCOC(=O)c1sc(NC(=O)Cn2nnc3sc4c(c3c2=O)CCC(C(C)(C)C)C4)nc1C (centres undefined)	26*	-17	17	-1	-27	-12
CN1/C(=C\C(=O)COC(=O)c2ccco2)C(C)(C)c2ccccc21	-10	-4	32	6	-6	17
Cc1ccsc1C(=O)N1CCCC(CO)(Cc2ccccc2F)C1 (centres undefined)	-11	-19	23	2	-14	25
CCCCNCC#CCOc1cc(C)ccc1C(C)C	-10	-7	3	2	-16	17
O=C(C(c1ccccc1)c1ccccc1)N1CC[C@@]2(O)CCCC[C@H]2C1	-3	-18	5	0	-19	12
N#Cc1cc([N+](=O)[O-])ccc1NC(=O)COC(=O)CN1C(=O)C2CCCCC2C1=O (centres undefined)	6	-17	43*	5	-22	21
Cc1ccc(C)c(S(=O)(=O)Nc2ccc(O)c3ccccc23)c1	12	-5	14	0	-12	-13
N#C/C(=N\Nc1ccc(F)cc1)C(=N)N1CCCCCC1	-21	-18	16	1	12	33
Cc1cccnc1NC(=O)Nc1cccc2ccccc12	-4	-22	45*	0	-10	-1

High-throughput results (PubChem)
